Screening results (PubChem BioAssay)
TRPC4 act – TRPC4 (mouse) channel activation | Q9QUQ5 | HEK293 TRPC4beta/mu-opioid, Fluo4 calcium fluorescence; hits give high values | B-score at 10 µM | hit rate 0.49% among 310,000;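 active = B-score above 5 SD of library B-scores, and initial fluorescence ratio not above library mean plus 5 SD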;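 note: positive B-score marks a calcium rise read as TRPC4 activation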
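Assay system: HEK293 stable line with TRPC4beta plus mu-opioid receptor. Times: dye 45 min RT, read 110 s. Measured by: kinetic Fluo4 calcium fluorescence. Measure: B score of integrated ratio. Controls: assay buffer as low control, maximal DAMGO as high control.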
TRPC6 inhibitor – mouse TRPC6 channel inhibition; Q61143; HEK293-TRPC6, membrane potential dye, ACh-evoked depolarization; hits give low values; B-score at 10 µM; AID 2553; hit rate 1.1% among 310,000;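 active = B-score under library mean minus 3 SD, initial fluorescence not abnormally high, positive integrated signal ratio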;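 note: B-score derived from integrated fluorescence ratio over the kinetic read; more negative B-score means stronger inhibition of depolarization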
TRPC4 inh – inhibitors of mouse TRPC4 channel; Q9QUQ5; B-score at 10 µM; HEK293 TRPC4beta/mu-opioid, DAMGO-evoked Fluo4 calcium flux; hits give low values; hit rate 0.39% among 300,000;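 active = B-score over 3 SD under the library average, no early fluorescence shift, positive overall ratio signal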
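System: stable TRPC4beta/mu-opioid receptor HEK293 cells; Dosing: single-point compound dosing; Measured by: Fluo4 Ca2+ flux fluorescence; Read-out basis: per-well B score of integrated baseline-normalized Fluo4 ratio.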
TRPC4 PAM – TRPC4 (mouse) allosteric potentiation; B-score at 10 µM; hit rate 0.42% among 310,000; Q9QUQ5; HEK293 TRPC4beta/mu-opioid, DAMGO EC20, Fluo-4 Ca2+ flux; hits give high values; AID 2227;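 active = B-score of calcium response area above 5 SD of library B-scores, with initial fluorescence ratio within 5 SD of library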
TRPC6 act – activates the mouse TRPC6 cation channel; HEK293-TRPC6 membrane potential dye fluorescence; hits give high values; AID 2550; B-score at 10 µM; Q61143; hit rate 0.13% among 310,000;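 active = B-score of the integrated fluorescence ratio above library mean plus 3 SD, and starting fluorescence ratio within library mean plus 5 SD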;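 note: higher score means more depolarization so channel activation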
Kir21 inh – inhibitors of mouse Kir2.1 inward-rectifier potassium channel | B-score at 10 µM | HEK293-Kir2.1, FluxOR thallium flux fluorescence; hits give low values | hit rate 0.85% among 310,000 | P35561;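 active = fluorescence ratio B-score at or below minus 3 SD of library scores, with starting-brightness B-score within 2 SD, cut at about -4.2 in these data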;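 note: channel flux triggered by added potassium and thallium sulfate stimulus; B-score of peak minus minimum fluorescence over baseline after thallium stimulus; more negative B-score means stronger Kir2.1 block with less thallium influx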
hERG ctr – blocks human hERG, in counter-screen for Kir2.1 inhibitors; inhibition, % at 10 µM; hERG-expressing cells, thallium flux; AID 2236; shares compounds with Kir21 inh; hit rate 20% among 320;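 note: host cells are CHO cells stably expressing hERG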
Target sequence (Q12809 whole entry, looked up): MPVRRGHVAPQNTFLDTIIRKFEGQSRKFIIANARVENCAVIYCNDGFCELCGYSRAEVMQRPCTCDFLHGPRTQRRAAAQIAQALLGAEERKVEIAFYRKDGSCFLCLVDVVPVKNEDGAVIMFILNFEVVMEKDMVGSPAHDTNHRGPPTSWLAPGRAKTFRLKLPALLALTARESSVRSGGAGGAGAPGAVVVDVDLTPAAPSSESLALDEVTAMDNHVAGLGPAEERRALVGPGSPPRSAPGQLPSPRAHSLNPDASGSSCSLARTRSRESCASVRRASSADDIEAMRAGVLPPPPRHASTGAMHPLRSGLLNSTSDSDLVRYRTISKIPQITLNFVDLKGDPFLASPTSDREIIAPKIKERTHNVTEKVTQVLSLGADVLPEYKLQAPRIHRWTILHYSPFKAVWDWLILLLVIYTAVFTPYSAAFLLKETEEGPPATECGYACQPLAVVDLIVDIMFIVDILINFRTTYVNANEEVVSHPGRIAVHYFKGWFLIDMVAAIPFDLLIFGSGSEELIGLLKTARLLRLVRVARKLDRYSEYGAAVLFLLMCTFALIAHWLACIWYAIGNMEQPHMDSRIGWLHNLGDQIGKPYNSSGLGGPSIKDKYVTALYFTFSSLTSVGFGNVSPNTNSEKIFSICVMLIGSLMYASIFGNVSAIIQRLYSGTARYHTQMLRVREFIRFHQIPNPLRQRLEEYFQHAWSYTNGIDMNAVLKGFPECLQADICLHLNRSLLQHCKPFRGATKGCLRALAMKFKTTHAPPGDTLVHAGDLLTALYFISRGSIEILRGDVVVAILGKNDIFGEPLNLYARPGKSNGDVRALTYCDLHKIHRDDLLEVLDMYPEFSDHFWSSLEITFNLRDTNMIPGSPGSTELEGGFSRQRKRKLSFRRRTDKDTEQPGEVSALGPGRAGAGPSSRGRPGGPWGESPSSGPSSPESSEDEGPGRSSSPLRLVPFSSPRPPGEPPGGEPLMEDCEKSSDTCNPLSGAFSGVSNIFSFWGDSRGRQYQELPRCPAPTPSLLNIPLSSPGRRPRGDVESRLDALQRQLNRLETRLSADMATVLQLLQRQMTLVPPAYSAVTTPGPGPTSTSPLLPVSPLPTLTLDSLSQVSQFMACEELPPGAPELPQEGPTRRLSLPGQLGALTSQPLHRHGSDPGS
KCNK9 inh – selectivity of Kir2.1 inhibitors: effect on human KCNK9; shares compounds with Kir21 inh; AID 2329; hit rate 5% among 320; KCNK9-expressing cells, ion flux inhibition; inhibition, % at 10 µM
Kir2-1 patch inh – blocks mouse Kir2.1 current in automated electrophysiology; Kir2.1 cells, automated patch-clamp current inhibition; shares compounds with Kir21 inh; hit rate 71% among 320; inhibition, % at 25 µM; AID 463252
TRPC4 sel inh 2 – second check of whether TRPC6 inhibitors also affect mouse TRPC4; shares compounds with TRPC6 inhibitor; HEK293 TRPC4/MOR, membrane potential dye fluorescence; channel activated by saturating DAMGO dose; inhibition, % at 10 µM; hit rate 42% among 920; AID 2776;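 active = compounds whose fluorescence signal differed from control wells by over 3 SD, either direction, in both duplicate plates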
TRPC4 spec – tests whether TRPC6 inhibitors also affect mouse TRPC4 | activity change, negative = inhibition, % at 10 µM | shares compounds with TRPC6 inhibitor | AID 2777 | hit rate 61% among 920 | HEK293 TRPC4/mu-opioid, membrane potential fluorescence;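 active = rise or fall in signal beyond 3 SD of buffer-only wells in both replicate plates, either sign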;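 note: integrated kinetic ratio of fluorescence range over baseline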
HEK293 MPD ctr 2-1 – second check of TRPC6 inhibitor effects in parental HEK293 cells. shares compounds with TRPC6 inhibitor. parental HEK293 membrane potential dye fluorescence; maximal acetylcholine challenge after compound addition. signal change vs control, % at 10 µM. hit rate 31% among 920;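 active = membrane potential signal moving either way by over 3 SD of the maximum-effect control, in both duplicate plates, meaning non-specific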
HEK293 MPD ctr-1 – counter-screen for TRPC6 inhibitors: effect in parental HEK293 cells. shares compounds with TRPC6 inhibitor. hit rate 60% among 920. parental HEK293 membrane potential dye fluorescence. membrane potential signal change, % at 10 µM;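 active = membrane potential signal shifting up or down by more than 3 SD of buffer-only wells, on both duplicate plates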
HEK293 MPD ctr-2 – checks TRPC6 modulator effects in parental HEK293 cells; shares compounds with TRPC6 inhibitor; membrane potential dye fluorescence; membrane potential signal change, % at 10 µM; hit rate 51% among 2,400; AID 488924;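 active = membrane potential signal moves up or down beyond 5 SD from buffer-only wells, on both duplicate plates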
HEK293 MPD ctr 2-2 – second check of TRPC6 modulator effects in parental HEK293 cells. shares compounds with TRPC6 inhibitor. membrane potential dye fluorescence; after compound, maximal acetylcholine stimulation. inhibition, % at 10 µM. hit rate 14% among 2,400;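 active = membrane potential signal drops by more than 5 SD from the mean control signal, in both duplicate plates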
TRPC4/MOR mod – mouse TRPC4 off-target activity of TRPC6 modulators. shares compounds with TRPC6 inhibitor. percent change from control (negative = decrease, positive = increase), % at 10 µM. hit rate 69% among 2,400. AID 488927. HEK293 TRPC4/mu-opioid, membrane potential fluorescence;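 active = membrane potential signal moved up or down beyond 5 SD of buffer control wells, in both duplicate plates, actives on both sides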
TRPC4 ctr inh 2 – second check of whether TRPC6 modulators also affect mouse TRPC4; HEK293 TRPC4/mu-opioid, membrane potential dye fluorescence; stimulated with maximal-effect DAMGO; shares compounds with TRPC6 inhibitor; hit rate 55% among 2,400; AID 488928; inhibition, % at 10 µM;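 active = drop in membrane potential signal beyond 5 SD of the control wells in both duplicate plates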;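 note: TRPC4 counter screen for TRPC6 hits run under conditions tuned for TRPC6 not TRPC4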
TRPC6 block conf – confirmation of mouse TRPC6 inhibitors; HEK293-TRPC6, membrane potential dye, ACh-evoked depolarization; shares compounds with TRPC6 inhibitor; inhibition, % at 10 µM; hit rate 43% among 3,300;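 active = fluorescence ratio falls more than 5 SD below the full-stimulation control mean, in both duplicate runs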;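 note: integrated fluorescence ratio of peak minus minimum over baseline after agonist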
TRPC6 act conf – confirmation of mouse TRPC6 activators; shares compounds with TRPC6 inhibitor; hit rate 11% among 2,800; AID 488961; HEK293-TRPC6 membrane potential dye fluorescence, FDSS; activation, % at 10 µM;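 active = ratio signal rise beyond 5 SD above unstimulated control wells' mean, seen in both duplicate runs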
Each line names hits and unclear results; the compound was inactive in the other large screens (follow-up assays come after a bar, where shown). Sampled rows, rich in hits. Any-hit rate of the full collection: about 2.9%. Unless noted, the rule behind the calls is not given here.

CN(CCN1CCOCC1)Cc1nc(-c2ccccc2)no1	none
O=C(O)c1ccccc1NS(=O)(=O)c1cccc2nsnc12	none
c1ccc2c(NCC3CCCO3)nc(N3CCOCC3)nc2c1 (centres undefined)	none
CCN(CC)c1nc2ccccc2[nH]c1=O	none
Cc1ccc(Nc2cc(C)nc3c(C)cccc23)cc1	TRPC6 inhibitor -6.8, TRPC4 inh -7, Kir21 inh -8.7 | hERG ctr inactive | KCNK9 inh inactive | Kir2-1 patch inh 61.4% | TRPC4 sel inh 2 20.5% | TRPC4 spec inactive | HEK293 MPD ctr 2-1 22.0% | HEK293 MPD ctr-1 -196.5% | TRPC6 block conf 98.0% | TRPC6 act conf inactive
O=[N+]([O-])c1ccc(S(=O)(=O)NCC(c2cccnc2)N2CCc3ccccc32)cc1 (centres undefined)	none
CCCCCCCn1c(=N)n(CC(O)c2ccco2)c2ccccc21 (centres undefined)	TRPC6 inhibitor -5.38, Kir21 inh -5.91 | hERG ctr 70.0% | KCNK9 inh inactive | Kir2-1 patch inh inactive | HEK293 MPD ctr-2 235.0% | HEK293 MPD ctr 2-2 inactive | TRPC4/MOR mod 44.5% | TRPC4 ctr inh 2 93.0% | TRPC6 block conf 70.0%
Cc1cc(SCC(=O)OCC(=O)N2CCCC2=O)c(C)cc1Br	none | hERG ctr inactive | KCNK9 inh inactive | Kir2-1 patch inh inactive
Cc1ccc(-c2[nH]c3ccccc3c2SCCN)cc1	TRPC6 inhibitor -6.7, TRPC4 inh -7 | TRPC4 sel inh 2 36.5% | TRPC4 spec -11.5% | HEK293 MPD ctr 2-1 inactive | HEK293 MPD ctr-1 -296.5% | TRPC6 block conf inactive | TRPC6 act conf inactive
CCCCCCCn1c(=N)n(CC(=O)c2ccco2)c2ccccc21	TRPC6 inhibitor -5.33, Kir21 inh -10.2 | hERG ctr 67.0% | KCNK9 inh inactive | Kir2-1 patch inh 6.9% | HEK293 MPD ctr-2 93.5% | HEK293 MPD ctr 2-2 inactive | TRPC4/MOR mod 16.0% | TRPC4 ctr inh 2 77.5% | TRPC6 block conf 57.5% | TRPC6 act conf inactive
Cc1cccn2c(=O)c3cc(C(=O)NC4CCCC4)c(=N)n(C4CCCC4)c3nc12	TRPC6 inhibitor -5.2 | HEK293 MPD ctr-2 -151% | HEK293 MPD ctr 2-2 inactive | TRPC4/MOR mod -54% | TRPC4 ctr inh 2 48% | TRPC6 block conf 49% | TRPC6 act conf inactive
C=CCc1cc(Cl)ccc1OCCCNC(C)CC (centres undefined)	none
CCN1CCN(c2ccc(S(=O)(=O)N3CCCCC3)cc2NC(=O)Cc2ccccc2)CC1	none
CC1(C)CC(=O)c2cnc(NC3CC3)nc2C1	none
N=c1c(S(=O)(=O)c2ccccc2)cc2c(=O)n3ccccc3nc2n1CCCN1CCOCC1	TRPC6 inhibitor -5.5 | HEK293 MPD ctr-2 -142% | HEK293 MPD ctr 2-2 inactive | TRPC4/MOR mod -41% | TRPC4 ctr inh 2 51% | TRPC6 block conf 50% | TRPC6 act conf inactive
CCOc1ccc(NC(=O)CC(Cc2cc(C)cc(C)c2)C(=O)O)cc1 (centres undefined)	TRPC6 inhibitor -5.6 | HEK293 MPD ctr-2 inactive | HEK293 MPD ctr 2-2 inactive | TRPC4/MOR mod inactive | TRPC4 ctr inh 2 inactive | TRPC6 block conf inactive | TRPC6 act conf inactive
N=c1c(C(=O)NCc2ccco2)cc2c(=O)n3ccccc3nc2n1C1CCCC1	TRPC6 inhibitor -5.3 | HEK293 MPD ctr-2 -72% | HEK293 MPD ctr 2-2 inactive | TRPC4/MOR mod -32% | TRPC4 ctr inh 2 37% | TRPC6 block conf 46% | TRPC6 act conf inactive
CCOc1ccc(NC(=O)C2C(C(=O)O)C3(Cl)C(Cl)=C(Cl)C2(Cl)C3(Cl)Cl)cc1 (centres undefined)	TRPC6 act 13.2 | HEK293 MPD ctr-2 250.5% | HEK293 MPD ctr 2-2 inactive | TRPC4/MOR mod 33.0% | TRPC4 ctr inh 2 inactive | TRPC6 block conf inactive | TRPC6 act conf 105.5%
COCc1c(C#N)c(NCCc2ccc(F)cc2)nc(C)c1[N+](=O)[O-]	TRPC6 inhibitor -8 | TRPC4 sel inh 2 inactive | TRPC4 spec inactive | HEK293 MPD ctr 2-1 inactive | HEK293 MPD ctr-1 inactive | TRPC6 block conf inactive | TRPC6 act conf inactive
O=C(c1cnc(-c2ccccc2)s1)c1ccc(Cl)cc1Cl	none
Cc1ccccc1Cn1c(=N)n(CC(O)c2ccco2)c2ccccc21 (centres undefined)	TRPC6 inhibitor -5.25, TRPC4 inh -6, Kir21 inh -5.93 | hERG ctr 50.0% | KCNK9 inh inactive | Kir2-1 patch inh inactive | HEK293 MPD ctr-2 143.0% | HEK293 MPD ctr 2-2 inactive | TRPC4/MOR mod 49.0% | TRPC4 ctr inh 2 99.0% | TRPC6 block conf 48.0%
Cc1cccc(OCC(=O)NS(=O)(=O)c2ccc(Br)cc2)c1	none
CN1CCN(/N=C/c2nc(-c3cccc([N+](=O)[O-])c3)n3ccccc23)CC1	TRPC6 inhibitor -5.2 | HEK293 MPD ctr-2 -165% | HEK293 MPD ctr 2-2 inactive | TRPC4/MOR mod -30% | TRPC4 ctr inh 2 46% | TRPC6 block conf 51% | TRPC6 act conf inactive
